Laboratory results as given in ChEMBL document CHEMBL4680189, “Immunosuppressive properties of amino acid and peptide derivatives of mycophenolic acid” (Eur J Med Chem, 2020).
Activity calls are given as the source filed them. No cut-off for these calls is given here. Where a SMILES comes first, the peptide text is derived from it. [ ]: non-standard residue; d: D form. The star is where a group is joined. Mycophenolyl = COc1c(C)c2c(c(O)c1C/C=C(\C)CCC(=O)*)C(=O)OC2; Arg(NO2) = N=C(NCCC[C@H](N)C(=O)O)N[N+](=O)[O-]; βAla = NCCC(=O)O

Tests used:
PBMC = test: Immunosuppression-mediated antiproliferative activity against anti-CD3/anti-CD28-stimulated human PBMC cells assessed as inhibition of cell growth incubated for 72 hrs in presence of GMP by VPD450 staining based flow cytometry; format: functional
Outline: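 VPD450-stained PBMC, 50×10^3 cells/well, anti-CD3/anti-CD28 stimulation, serial compound dilutions plus GMP at 50 μM in the well. Incubated 72 h at 37 °C, 5% CO2, in triplicate. Proliferation read by flow cytometry as dye dilution and expressed relative to controls.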

[1] = Selectivity index, ratio of IC50 for cytotoxicity against human PBMC by MTT assay to EC50 for antiproliferative activity against human PBMC by VPD450 staining based flow cytometry
Outline: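 Ratio of the MTT cytotoxicity IC50 (72 h, stimulated PBMC) to the VPD450 antiproliferative EC50 (72 h, stimulated PBMC), both from fitted concentration-response curves.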

[2] = Immunosuppression-mediated antiproliferative activity against anti-CD3/anti-CD28-stimulated human PBMC cells assessed as inhibition of cell growth incubated for 72 hrs by VPD450 staining based flow cytometry; format: functional
Outline: (§1)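 Cells stained with VPD450 (2 μL of 1 mM dye per 10-30×10^6 cells in 1 mL PBS, 15 min, 37 °C), washed. PBMC: 50×10^3 cells/well with anti-CD3/anti-CD28, serial compound dilutions, 72 h. Jurkat: 50×10^3 cells/well, 48 h. 37 °C, 5% CO2, triplicate. Dye dilution by flow cytometry; EC50 from curve fit.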

[3] = Immunosuppression-mediated cytotoxicity against anti-CD3/anti-CD28-stimulated human PBMC cells assessed as reduction in cell viability incubated for 72 hrs by MTT assay; format: cell-based
Outline: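 PBMC from buffy coats of healthy donors, isolated on a Ficoll gradient with erythrocyte lysis. Plated at 50×10^3 cells/well with anti-CD3/anti-CD28, serial compound dilutions, in triplicate. Incubated 72 h, 37 °C, 5% CO2. MTT added for 3 h, formazan dissolved in acidified isopropanol (0.4 N HCl), A570 read. Three donors averaged; IC50 from curve fit.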

Jurkat [4] = test: Immunosuppression-mediated antiproliferative activity against human Jurkat T cells assessed as inhibition of cell growth incubated for 48 hrs by VPD450 staining based flow cytometry; format: functional; outline: as §1
Jurkat [5] = test: Immunosuppression-mediated cytotoxicity against human Jurkat T cells assessed as reduction in cell viability at 1 mg/ml incubated for 48 hrs by MTT assay relative to control; format: cell-based
Outline: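 Jurkat cells (RPMI-1640, 10% FBS) plated at 50×10^3 cells/well and exposed to 1 mg/mL compound (1 mg in 20 μL DMSO, made up to 1 mL with medium). 48 h at 37 °C, 5% CO2, in triplicate. MTT (5 mg/mL stock) for 3 h, acidified isopropanol, A570. Viability calculated at that concentration.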

[6] = Selectivity index, ratio of IC50 for cytotoxicity against human Jurkat T cells by MTT assay to EC50 for antiproliferative activity against human Jurkat T cells by VPD450 staining based flow cytometry
Outline: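 Jurkat IC50 from the 48 h MTT assay (50×10^3 cells/well, triplicate) divided by Jurkat EC50. […] Cells treated 48 h with serial dilutions, then dye dilution read by flow cytometry and fitted.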

Jurkat [7] = test: Immunosuppression-mediated cytotoxicity against human Jurkat T cells assessed as reduction in cell viability incubated for 48 hrs by MTT assay; format: cell-based
Outline: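 Jurkat cells in RPMI-1640 with 10% FBS and P/S, 50×10^3 cells/well, exposed in triplicate to serial dilutions from 1 mg/mL (DMSO/medium) for 48 h at 37 °C, 5% CO2. MTT (5 mg/ml) then added for 3 h. Formazan dissolved in 0.4 N HCl–isopropanol, absorbance read at 570 nm. IC50 from curve fitting; viability at 1 mg/mL used where IC50 could not be reached.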

[8] = Stability in human Jurkat T cells assessed as compound remaining at EC50 concentration after 5 days by HPLC-MS analysis; format: ADME, cell-based; conditions: time 5 day, read-out: Stabilty
Outline: (§2)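 Compounds incubated at their EC50 concentrations with Jurkat cells for 5 days, sampled daily. Amount measured by HPLC-MS: C18 column at 40 °C, 0.4 mL/min, 0.1% HCOOH water to ACN/MeOH gradient, UV 254 nm, ESI-MS. Peak area on day 1 taken as 100%.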

[9] = Stability in human Jurkat T cells assessed as compound remaining at EC50 concentration after 3 days by HPLC-MS analysis; format: ADME, cell-based; conditions: time 3 day, read-out: Stabilty; outline: as §2
Jurkat [10] = test: Immunosuppression-mediated antiproliferative activity against human Jurkat T cells assessed as inhibition of cell growth at 1 mg/ml incubated for 48 hrs by VPD450 staining based flow cytometry relative to control; format: functional; parameters: scale not given: the % may be the effect or the level left
Outline: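 Jurkat cells stained with VPD450 (2 μL of 1 mM dye per 10-30×10^6 cells, 15 min, 37 °C) and plated at 50×10^3 cells/well. Compound added at the top concentration, 1 mg/mL (1 mg dissolved in 20 μL DMSO, made up to 1 mL with medium). 48 h at 37 °C, 5% CO2, in triplicate. Read by flow cytometry; […].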

[11] = Immunosuppression-mediated cytotoxicity against anti-CD3/anti-CD28-stimulated human PBMC cells assessed as reduction in cell viability at 1 mg/ml incubated for 72 hrs by MTT assay relative to control; format: cell-based
Outline: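 Anti-CD3/anti-CD28-stimulated PBMC, 50×10^3 cells/well, exposed to compound at the highest concentration, 1 mg/mL, for 72 h at 37 °C, 5% CO2, in triplicate. MTT for 3 h, acidified isopropanol, A570. Viability calculated at that concentration; three donors averaged.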

| Compound | Activity (PBMC) | Ratio IC50/EC50 [1] | EC50 [2] | IC50 [3] | EC50 (Jurkat [4]) | Activity (Jurkat [5]) | Ratio IC50/EC50 [6] | IC50 (Jurkat [7]) | remaining at 120 h [8] | remaining at 72 h [9] | Activity (Jurkat [10]) | Activity [11] |
| --- | --- | --- | --- | --- | --- | --- | --- | --- | --- | --- | --- | --- |
| COc1c(C)c2c(c(O)c1C/C=C(\C)CCC(=O)N[C@H](CCCNC(=N)N[N+](=O)[O-])C(=O)O)C(=O)OC2 | inactive | 0.7 | 588 µM | 422 µM | 1040 µM | 75.14% | – | – | – | – | – | – |
| COc1c(C)c2c(c(O)c1C/C=C(\C)CCC(=O)N[C@@H](CCCNC(=N)N[N+](=O)[O-])C(=O)O)C(=O)OC2 | inactive | 2.2 | 132 µM | 283 µM | 1190 µM | 59.12% | – | – | – | – | – | – |
| COC(=O)[C@@H](NC(=O)CC/C(C)=C/Cc1c(O)c2c(c(C)c1OC)COC2=O)[C@@H](C)O | inactive | 5.7 | 10 µM | 57 µM | 10 µM | – | 1.8 | 17 µM | > 40% | – | – | – |
| COC(=O)[C@H](CCCNC(=N)N[N+](=O)[O-])NC(=O)[C@@H]1CCCN1C(=O)[C@H](CCCCNC(=O)[C@H](C)N)NC(=O)[C@@H](NC(=O)CC/C(C)=C/Cc1c(O)c2c(c(C)c1OC)COC2=O)[C@@H](C)O (Mycophenolyl-TK(Ala)P[Arg(NO2)]-OMe) | – | 2.2 | 259 µM | 560 µM | – | – | – | 1000 µM | – | 50% | 55.31% | – |
| COC(=O)[C@H](CCCNC(=N)N[N+](=O)[O-])NC(=O)[C@@H]1CCCN1C(=O)[C@H](CCCCNC(=O)CN)NC(=O)[C@@H](NC(=O)CC/C(C)=C/Cc1c(O)c2c(c(C)c1OC)COC2=O)[C@@H](C)O (Mycophenolyl-TK(Gly)P[Arg(NO2)]-OMe) | – | 1.1 | 590 µM | 628 µM | 1030 µM | 53.4% | – | – | – | – | – | – |
| COC(=O)[C@H](CCCNC(=N)N[N+](=O)[O-])NC(=O)[C@@H]1CCCN1C(=O)[C@H](CCCCNC(=O)[C@@H](N)CC(C)C)NC(=O)[C@@H](NC(=O)CC/C(C)=C/Cc1c(O)c2c(c(C)c1OC)COC2=O)[C@@H](C)O (Mycophenolyl-TK(Leu)P[Arg(NO2)]-OMe) | – | 1.2 | 551 µM | 687 µM | 801 µM | 67.04% | – | – | – | – | – | – |
| COC(=O)[C@H](CCCNC(=N)N[N+](=O)[O-])NC(=O)[C@@H]1CCCN1C(=O)[C@H](CCCCNC(=O)[C@@H](N)C(C)C)NC(=O)[C@@H](NC(=O)CC/C(C)=C/Cc1c(O)c2c(c(C)c1OC)COC2=O)[C@@H](C)O (Mycophenolyl-TK(Val)P[Arg(NO2)]-OMe) | inactive | – | 432 µM | – | – | 66.56% | – | – | – | – | 55.1% | 56.81% |
| COC(=O)[C@H](CCCNC(=N)N[N+](=O)[O-])NC(=O)[C@@H]1CCCN1C(=O)[C@H](CCCCN)NC(=O)[C@@H](NC(=O)CC/C(C)=C/Cc1c(O)c2c(c(C)c1OC)COC2=O)[C@@H](C)O (Mycophenolyl-TKP[Arg(NO2)]-OMe) | – | – | 130 µM | – | – | 85.82% | – | – | – | – | 60.78% | 99.09% |
| COC(=O)[C@@H](NC(=O)[C@H](CCCCNC(=O)[C@H](C)N)NC(=O)[C@@H]1CCCN1C(=O)[C@H](CCCNC(=N)N[N+](=O)[O-])NC(=O)CC/C(C)=C/Cc1c(O)c2c(c(C)c1OC)COC2=O)[C@@H](C)O (Mycophenolyl-[Arg(NO2)]PK(Ala)T-OMe) | inactive | 4.5 | 168 µM | 750 µM | 839 µM | 53.9% | – | – | – | – | – | – |
| COC(=O)[C@@H](NC(=O)[C@H](CCCCNC(=O)CN)NC(=O)[C@@H]1CCCN1C(=O)[C@H](CCCNC(=N)N[N+](=O)[O-])NC(=O)CC/C(C)=C/Cc1c(O)c2c(c(C)c1OC)COC2=O)[C@@H](C)O (Mycophenolyl-[Arg(NO2)]PK(Gly)T-OMe) | – | 1.5 | 566 µM | 865 µM | – | – | – | 1100 µM | – | – | 56.72% | – |
| CC[C@H](C)[C@H](N)C(=O)NCCCC[C@H](NC(=O)[C@@H]1CCCN1C(=O)[C@H](CCCNC(=N)N[N+](=O)[O-])NC(=O)CC/C(C)=C/Cc1c(O)c2c(c(C)c1OC)COC2=O)C(=O)N[C@H](C(=O)OC)[C@@H](C)O (Mycophenolyl-[Arg(NO2)]PK(Ile)T-OMe) | – | 3.5 | 152 µM | 533 µM | – | 52.48% | – | – | – | – | 52.77% | – |
| COC(=O)[C@@H](NC(=O)[C@H](CCCCNC(=O)[C@@H](N)CC(C)C)NC(=O)[C@@H]1CCCN1C(=O)[C@H](CCCNC(=N)N[N+](=O)[O-])NC(=O)CC/C(C)=C/Cc1c(O)c2c(c(C)c1OC)COC2=O)[C@@H](C)O (Mycophenolyl-[Arg(NO2)]PK(Leu)T-OMe) | – | 3.2 | 161 µM | 519 µM | – | 61.34% | – | – | – | – | 63.04% | – |
| COC(=O)[C@@H](NC(=O)[C@H](CCCCNC(=O)[C@@H](N)C(C)C)NC(=O)[C@@H]1CCCN1C(=O)[C@H](CCCNC(=N)N[N+](=O)[O-])NC(=O)CC/C(C)=C/Cc1c(O)c2c(c(C)c1OC)COC2=O)[C@@H](C)O (Mycophenolyl-[Arg(NO2)]PK(Val)T-OMe) | inactive | 4.3 | 129 µM | 548 µM | 556 µM | 63.35% | – | – | – | – | – | – |
| COC(=O)[C@@H](NC(=O)[C@H](CCCCNC(=O)CCN)NC(=O)[C@@H]1CCCN1C(=O)[C@H](CCCNC(=N)N[N+](=O)[O-])NC(=O)CC/C(C)=C/Cc1c(O)c2c(c(C)c1OC)COC2=O)[C@@H](C)O (Mycophenolyl-[Arg(NO2)]PK(βAla)T-OMe) | – | 3.8 | 154 µM | 588 µM | – | – | – | 786 µM | – | – | 75.89% | – |
| COC(=O)[C@@H](NC(=O)[C@H](CCCCN)NC(=O)[C@@H]1CCCN1C(=O)[C@H](CCCNC(=N)N[N+](=O)[O-])NC(=O)CC/C(C)=C/Cc1c(O)c2c(c(C)c1OC)COC2=O)[C@@H](C)O (Mycophenolyl-[Arg(NO2)]PKT-OMe) | inactive | 18 | 35.4 µM | 634 µM | 664 µM | – | 1.5 | 971 µM | – | 50% | – | – |
